# FGF22 binding = binders of human FGF22 protein, primary screen, FGF22 synaptogenesis inhibitor project, biophysical, thermal shift, single point; activity (Tm shift, normalised), % at 9.99 µM; 340,000 tested, 1.5% active; recombinant FGF22 thermal shift, SYPRO orange fluorescence; percent of sucrose octasulfate shift, DMSO zero;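 active means mean Tm shift, scaled 0 neutral to 100 positive control, at about 1.3% or above, every replicate too, limit read from the data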
# Target sequence (Q9HCT0 whole entry, looked up): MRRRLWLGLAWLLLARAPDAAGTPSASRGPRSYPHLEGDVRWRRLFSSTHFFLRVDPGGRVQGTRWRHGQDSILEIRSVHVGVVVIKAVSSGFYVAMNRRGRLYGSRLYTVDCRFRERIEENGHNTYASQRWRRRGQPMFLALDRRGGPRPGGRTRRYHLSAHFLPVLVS
# CFTR F508del cor = F508del CFTR correction, initial screen, CFBE line, single point; CFBE cells, YFP halide quenching; stimulated with forskolin plus potentiator P3; % fluorescence drop versus neutral controls; activity (quench increase), % at 7.58 µM; 350,000 tested, 0.36% active;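 active means mean added fluorescence quench of at least 8% versus neutral control, with both replicates also reaching 8%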;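 further: cells transiently co-express mutant CFTR-F508del with the halide-sensitive YFP; corrector assay measuring rescue of mutant channel to the surface after 24 h compound exposure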
# E-selectin induc = E-selectin induction in HUVECs, primary screen, imaging, HUVEC, immunofluorescence imaging, single point; P16581; normalized: neutral wells 0, TNF-alpha wells 100; activation, % at 7.58 µM; 260,000 tested, 0.37% active; AID 686992, 2013;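 active means mean E-selectin-positive cell signal at least 10% of the positive control, reached in at least 60% of replicates, without over 20% cell loss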
#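 System: HUVEC / Compound: single concentration / Signal: immunofluorescence imaging / Read-out: percent E-selectin-positive cells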
# S100A4 inh HTS = inhibitors of S100A4-myosin IIA peptide binding, primary screen, biochemical, fluorescence polarization, TAMRA-MyoIIA peptide. 360,000 tested, 0.14% active. Protein S100-A4 (Homo sapiens), P26447. inhibition, % at 10.7 µM;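 active means mean inhibition of at least 70% across replicates, with every replicate also reaching that level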
# Target sequence (P26447 whole entry, looked up): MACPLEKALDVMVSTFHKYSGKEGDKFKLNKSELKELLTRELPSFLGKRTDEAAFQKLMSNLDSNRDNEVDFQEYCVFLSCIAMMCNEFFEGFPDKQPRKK
#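 incubation = readout 5 min after mixing, signal stable up to 60 min | system = S100A4 monomer protein | buffer or medium = HEPES pH 7.2 with CaCl2, KCl, NaCl, DTT, Triton | benchmarks = neutral control DMSO, positive control TFP | also added = fluorescent myosin IIA peptide, 5 nM | compound dosing = one concentration per compound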
# HIV Env fusion = inhibitors of HIV-1 Env-driven cell-cell fusion, primary screen, HeLa-JRFL effector, CEM21 target cells, luciferase. inhibition, % at 12.3 µM. AID 651610, 2012. 360,000 tested, 1.1% active;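 active means mean replicate inhibition score of at least 50 and every replicate individually at or above 50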;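 further: 0% = plate neutral controls and 100% = maraviroc near 300 nM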
# * hit, by the source's call; u = inconclusive; x = not tested or not shown; ! = repeats disagree; [ ] = another dose, or the depositor's remark. Shown are actives, neighbours in structure and some others; about 2.7% of the full set was active somewhere.
SMILES,FGF22 binding,CFTR F508del cor,E-selectin induc,S100A4 inh HTS,HIV Env fusion
Cc1ccc(-c2ccc3c(c2)O[C@H](CN(C)C(=O)C2CC2)[C@H](C)CN([C@H](C)CO)S3(=O)=O)cc1,0,0,0,19,-2[16.7 µM]
COc1ccc(NC(=O)N(C)C[C@@H]2OCCCC[C@H](C)Oc3ccc(NS(=O)(=O)c4ccc(Cl)cc4)cc3C(=O)N([C@H](C)CO)C[C@@H]2C)cc1,0,-2,1,0,-8[16.7 µM]
COc1ccc(/C=C2/SC(=S)N(CCC(=O)O)C2=O)cc1,x,x,x,x,58*
Clc1ccc(C(c2nnnn2CCc2ccccc2)N2CCSCC2)cc1 (stereo not given),x,x,x,x,100*
CCc1nc(CN2CCCC(C(=O)c3ccc4c5c(cccc35)CC4)C2)c(C)[nH]1 (stereo not given),44*,0,x,-5,34
C[C@]12C=CC(=O)C=C1CC[C@@H]1C2[C@@H](O)C[C@@]2(C)C1CC[C@]2(O)C(=O)COC(=O)CCC(=O)O (stereo not given in full),0,8.2*,0,-5,-204
C[C@@H]1CN([C@H](C)CO)C(=O)c2cc(NS(=O)(=O)c3ccc(Cl)cc3)ccc2O[C@@H]1CN(C)Cc1ccc(-c2ccccc2)cc1,1,9.4*,0,-9,25[16.7 µM]
C[C@@H]1CN([C@H](C)CO)C(=O)c2cc(NS(C)(=O)=O)ccc2O[C@@H]1CN(C)C(=O)Nc1ccc2c(c1)OCO2,0,0,-7,-6,x
Cc1cc(C)c2nc(Cl)c(CN(Cc3ccco3)C(=O)Nc3ccccc3C)cc2c1,0,11*,x,-3,x
COc1cccc(-c2nnc(SCC(=O)NC3CCS(=O)(=O)C3)n2C)c1 (stereo not given),0,21*,0,0,-4
C[C@@H]1CN([C@@H](C)CO)C(=O)c2cc(NC(=O)C3CCCCC3)ccc2O[C@@H](C)CCCCO[C@H]1CN(C)S(=O)(=O)c1cn(C)cn1,1,0,0,-62,1[16.7 µM]
CCOc1ccc(S(=O)(=O)N2CCOCC2)cc1NC(=O)CSCC(=O)Nc1ccc(OC)cc1,0,20*,0,-4,18
Cc1cccc(NC(=S)Nn2cnnc2)c1C,43*,-2,x,4,20
O=C(C[C@H]1CC[C@H]2[C@@H](COC[C@H](O)CN2Cc2ccc(Cl)cc2)O1)NCc1cccc(F)c1,0,-5,0,x,x
C[C@H]1CN([C@@H](C)CO)C(=O)c2cc(NC(=O)Nc3ccc(C(F)(F)F)cc3)ccc2O[C@@H]1CN(C)C,0,-1,0,7,x
COc1ccc(S(=O)(=O)N(C)C[C@H]2Oc3ccc(NS(=O)(=O)c4cccs4)cc3CC(=O)N([C@@H](C)CO)C[C@@H]2C)cc1,0,-3,0,-1,-8[16.7 µM]
COC(=O)c1ccccc1NC(=O)COC(=O)[C@H](C)NC(N)=O,44*,-1,0,-5,5
COc1cc(N(C)C)ccc1C=c1c2ccccc2n2c1cc(-c1ccccc1)[n+]2C,-1,-2,160*,u,5
COc1ccc(-c2c[n+](CC(=O)OC3CC(C)CCC3C(C)C)c3n2CCC3)cc1 (stereo not given),43*,-11,-3,-6,60*
CN(C)CC(=O)N[C@H]1CC[C@@H](CCNC(=O)C2CCCCC2)O[C@H]1CO,-1,0,0,-1,0[16.7 µM]
COc1ccccc1Cc1c(-c2ccc(C)cc2)nc2ccc(Br)cn12,40,5,1,-8,-171
COC(=O)c1ccc2[nH]c3cccc(/C(=C/c4ccccc4)c4ccccc4)c3c2c1,0,1,0,-2,32
COc1ccc(NC(=O)Nc2ccc3c(c2)C(=O)N([C@@H](C)CO)C[C@H](C)[C@H](CN(C)S(=O)(=O)c2ccc(C)cc2)OCCCC[C@H](C)O3)cc1,0,-1,0,-11,7[16.7 µM]
O=S(=O)(c1ccccc1)N1CCC(O)(CSc2ccc(Cl)cc2)CC1,x,x,x,x,61*
CCOC(=O)C1CCCN(C(=O)c2cc3c(C)nc4ccccc4c3o2)C1 (stereo not given),x,x,x,x,56*
SMILES,FGF22 binding,CFTR F508del cor,E-selectin induc,S100A4 inh HTS,HIV Env fusion
COc1ccc(OCCNS(=O)(=O)c2cccc([N+](=O)[O-])c2)cc1,43*,1,x,0,5
COc1ccc(CNCCC(c2ccc(OC(C)C)cc2)c2ccccc2OC)cc1 (stereo not given),0,-1,0,-9,u
C/C(=N\NC(=O)COc1ccc(C)cc1Br)c1cc([N+](=O)[O-])cs1,43*,-2,x,-2,25
CCCCC(CC)C(=O)Nc1cccc(SC)c1 (stereo not given),x,-1,x,-1,5
COc1ccc(NC(=O)N[C@@H]2C=C[C@@H](CC(=O)NC3CCCCC3)O[C@H]2CO)cc1,0,1,0,2,-2[16.7 µM]
COc1ccc(-c2[nH]ncc2CN2CCC(OCc3cccnc3)CC2)c(F)c1,0,1,5,-3,4
N/C(=N\OC(=O)c1ccc2ccccc2c1)c1ccncc1,1,x,x,2,-98
CCOc1ccc(/C=N/NC(=O)c2ccccc2C)cc1CN1CC2CC(C1)c1cccc(=O)n1C2 (stereo not given),0,2,x,94*,x
N/C(=N\OC(=O)c1ccco1)c1ccccn1,43*,1,0,-5,-28
COC(=O)c1ccc(CNC(=O)Cn2cnc(C(=O)Nc3ccc(C)c(C)c3)n2)cc1,0,-3,0,2,-13
Cc1ccc(S(=O)(=O)N/N=C/c2cc([N+](=O)[O-])ccc2O)cc1[N+](=O)[O-],44*,2,x,-3,-31
O=C(CCNc1n[nH]c(=O)[nH]c1=O)N/N=C/c1ccccc1Br,44*,-2,x,2,-15
CCc1ccc(S(=O)(=O)/N=C2\C=C(Nc3ccc(C(=O)O)cc3)C(=O)c3ccccc32)cc1,0,3,0,-1,73*
C[C@@H]1CN([C@@H](C)CO)C(=O)Cc2cc(NS(=O)(=O)c3ccc(F)cc3)ccc2O[C@H]1CN(C)Cc1ccc(C(F)(F)F)cc1,0,1,0,-9,56*[16.7 µM]
Cc1ccc(S(=O)(=O)Nc2ccc3c(c2)CC(=O)N([C@H](C)CO)C[C@@H](C)[C@H](CN(C)S(=O)(=O)c2cccs2)O3)cc1,0,-2,0,0,-17[16.7 µM]
C[C@@H]1CN([C@@H](C)CO)C(=O)Cc2cc(N(C)C)ccc2O[C@@H]1CN(C)Cc1ccc(C(=O)Nc2ccccc2N)cc1,-1,15*,6,-4,-267[16.7 µM]
Cc1ccc(CNC(=O)Cn2cnc(C(=O)Nc3ccc(C)c(C)c3)n2)o1,0,0,0,76*,x
COCCNC(=O)C(C)OC(=O)c1nsc(Cl)c1Cl (stereo not given),x,x,x,x,-78
COc1cc(OC)c2c(-c3cccc(-c4ccc(C#N)cc4)c3)cc(=O)oc2c1,0,1,5,3,-34
C/C(N)=C(/C#N)C(=O)CSc1nc(C2CCCCC2)n(-c2ccccc2)n1,-1,2,0,6,67*!
